{"data": "Measured values from different studies", "target": "Calcium/calmodulin-dependent protein kinase type IV (CAMK4, Homo sapiens, UniProt Q16566)", "Residues used in one study (Q16566 1-473)": "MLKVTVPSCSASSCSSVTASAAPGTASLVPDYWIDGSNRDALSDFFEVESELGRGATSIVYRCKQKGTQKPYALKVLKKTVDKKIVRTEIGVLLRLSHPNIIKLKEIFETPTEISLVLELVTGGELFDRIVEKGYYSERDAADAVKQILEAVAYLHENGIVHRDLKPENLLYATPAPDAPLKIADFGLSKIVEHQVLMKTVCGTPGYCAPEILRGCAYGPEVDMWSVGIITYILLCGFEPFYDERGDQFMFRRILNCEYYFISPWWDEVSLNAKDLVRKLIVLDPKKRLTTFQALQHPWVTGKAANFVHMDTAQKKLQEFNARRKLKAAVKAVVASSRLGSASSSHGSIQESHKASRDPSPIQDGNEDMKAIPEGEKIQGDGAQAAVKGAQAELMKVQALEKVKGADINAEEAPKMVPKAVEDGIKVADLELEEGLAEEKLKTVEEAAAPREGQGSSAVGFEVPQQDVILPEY", "note": "Compare with care: the assays were run in different laboratories."}
{"Compound": "O=C(Nc1c[nH]nc1C(=O)NC1CCNCC1)c1cc(F)cc(F)c1", "test": "binding, competition with immobilised ligand", "conditions": "1 µM", "remaining binding": "100%"}
{"Compound": "Cc1cc(-n2nc(Cc3cc(F)cc(C(F)(F)F)c3)nc2C)ccc1C(N)=O", "test": "cell-free assay, competition with immobilised ligand", "conditions": "1 µM", "remaining binding": "100%"}
{"Compound": "CN(C)c1nccc(-c2cnn3ncccc23)n1", "test": "binding", "conditions": "1 µM", "remaining binding": "100%"}
{"Compound": "CCN1CCN(Cc2ccc(C(=O)Nc3ccc(C)c(Oc4ccc5c(c4)CC(=O)N5)c3)cc2C(F)(F)F)CC1", "test": "binding, competition with immobilised ligand", "conditions": "1 µM", "remaining binding": "100%"}
{"Compound": "COc1cnc(Nc2cccc(S(N)(=O)=O)c2)nc1N1CCN(c2ccccc2)CC1", "test": "binding, competition with immobilised ligand", "conditions": "1 µM", "remaining binding": "100%"}
{"Compound": "FC(F)(F)Oc1cccc(-c2cnc3ccc(-c4ccncc4)nn23)c1", "test": "cell-free assay, competition with immobilised ligand", "conditions": "5 µM", "remaining binding": "100%"}
{"Compound": "c1cncc(-c2cccc(Nc3nccc(NC4CCCCC4)n3)c2)c1", "test": "binding, competition with immobilised ligand", "conditions": "10 µM", "remaining binding": "100%"}
{"Compound": "CS(=O)(=O)c1cc(C2(NC(=O)c3cncc4c3cnn4-c3ccc(F)cc3)CC2)ccn1", "test": "cell-free assay, competition with immobilised ligand", "conditions": "1 µM", "remaining binding": "100%"}
{"Compound": "COc1ccnn2ncc(-c3ccnc(N(C)C)n3)c12", "test": "binding", "conditions": "1 µM", "remaining binding": "100%"}
{"Compound": "Cn1nc(C(F)(F)F)cc1-c1cnc(N2CCc3cc(S(=O)(=O)Nc4c(F)cc(Cl)cc4F)cc(N4CCCC4=O)c32)nc1", "test": "cell-free assay, competition with immobilised ligand", "conditions": "1 µM", "remaining binding": "100%"}
{"Compound": "C[C@@H]1CCN(c2nccc(-c3cnn4ncccc34)n2)C1", "test": "binding", "conditions": "1 µM", "remaining binding": "100%"}
{"Compound": "Cc1cnc(Nc2ccc(C(=O)N3CCC(N4CCCC4)CC3)cc2)nc1-c1cc2ccccc2s1", "test": "binding, competition with immobilised ligand", "conditions": "1 µM", "remaining binding": "100%"}
{"Compound": "C[C@H](c1ccnc(Nc2nc3ccc(-c4cc(N(C)C)ncn4)cc3[nH]2)c1)N1CCN(C(=O)CC(F)(F)F)CC1", "test": "cell-free assay, competition with immobilised ligand", "conditions": "0.1 µM", "remaining binding": "100%"}
{"Compound": "COc1ncc2cc3ccccc3nc2c1C#N", "test": "cell-free assay, competition with immobilised ligand", "conditions": "5 µM", "remaining binding": "93%"}
{"Compound": "CC1CCCN1c1nccc(-c2cnn3ncccc23)n1 (stereo not shown)", "test": "binding", "conditions": "1 µM", "remaining binding": "100%"}
{"Compound": "O=C(c1ccc(Nc2ncc(Cl)c(-c3ccc(Cl)s3)n2)cc1)N1CCC(N2CCCC2)CC1", "test": "binding, competition with immobilised ligand", "conditions": "1 µM", "remaining binding": "100%"}
{"Compound": "C[C@H](NC(=O)c1cnc2n1[C@](C)(Cc1ccc(C#N)cc1)C(=O)N2c1cc(Cl)c(F)c(Cl)c1)C(=O)NC1(c2ccccn2)CC1", "test": "cell-free assay, competition with immobilised ligand", "conditions": "1 µM", "remaining binding": "100%"}
{"Compound": "O=C(c1ccc(Nc2nccc(-c3cc4ccccc4s3)n2)cc1)N1CCC(N2CCCC2)CC1", "test": "binding, competition with immobilised ligand", "conditions": "1 µM", "remaining binding": "100%"}
{"Compound": "COc1ccc2c(O[C@@H]3C[C@H]4C(=O)N[C@]5(C(=O)O)CC5/C=C\\CCCCC[C@H](NC(=O)OC5CCCC5)C(=O)N4C3)cc(-c3csc(NC(=O)C(C)C)n3)nc2c1C (stereo partly shown)", "test": "cell-free assay, competition with immobilised ligand", "conditions": "1 µM", "remaining binding": "95%"}
{"Compound": "N[C@@H]1CCN(c2nccc(-c3cnn4ncccc34)n2)C1", "test": "binding", "conditions": "1 µM", "remaining binding": "100%"}
{"Compound": "CC(C)(O)c1cncc(-c2nc3ccc(F)cc3n2C2CC2)c1", "test": "cell-free assay, competition with immobilised ligand", "conditions": "1 µM", "remaining binding": "100%"}
{"Compound": "CN(CCCC(F)(F)F)c1nccc(-c2cnn3ncccc23)n1", "test": "binding", "conditions": "1 µM", "remaining binding": "64%"}
